{"data": "Measured values from different studies", "medium": "plasma", "note": "Lines come from different studies, so protocols differ."}
{"Structure (SMILES)": "CC[C@H](C)[C@H](NC(=O)[C@H](Cc1ccccc1)NC(=O)[C@H](CCC(=O)O)NC(=O)[C@H](CCCNC(=N)N)NC(=O)[C@H](C)NC(=O)[C@H](C)NC(=O)[C@H](CCC(N)=O)NC(=O)[C@H](CCC(=O)O)NC(=O)[C@H](CCC(=O)O)NC(=O)[C@H](CC(C)C)NC(=O)[C@H](Cc1ccc(O)cc1)NC(=O)[C@H](CO)NC(=O)[C@H](CO)NC(=O)[C@@H](NC(=O)[C@H](CC(=O)O)NC(=O)[C@H](CO)NC(=O)[C@@H](NC(=O)[C@H](Cc1ccccc1)NC(=O)[C@@H](NC(=O)CNC(=O)[C@H](CCC(=O)O)NC(=O)[C@H](C)NC(=O)CCc1c[nH]cn1)[C@@H](C)O)[C@@H](C)O)C(C)C)C(=O)N[C@@H](C)C(=O)N[C@@H](Cc1c[nH]c2ccccc12)C(=O)N[C@@H](CC(C)C)C(=O)N[C@H](C(=O)N[C@@H](CCCNC(=N)N)C(=O)NCC(=O)N[C@@H](CCCNC(=N)N)C(=O)N[C@@H](CCCCNC(=O)COCCOCCNC(=O)COCCOCCNC(=O)CC[C@H](NC(=O)CCCCCCCCCCCCCCCCC(=O)O)C(=O)O)C(=O)O)C(C)C", "test system": "rat", "setting": "subcutaneous, 20 nmol/kg", "quantity": "AUC", "result": "1.98 µM·h"}
{"Structure (SMILES)": "COc1cc2c3c(n(CCCN4CCOCC4)c(=O)c2cc1OC)-c1cc2c(cc1C3=O)OCO2", "test system": "female Fischer 344 rat", "setting": "intravenous, 12 mg/m², single dose", "quantity": "AUC(0-inf)", "result": "403 ng·h/mL"}
{"Structure (SMILES)": "Oc1c(Br)cc(Cl)c2cccnc12", "test system": "Sprague-Dawley rat", "setting": "oral, 20 mg/kg", "quantity": "AUC(0-inf)", "result": "4500 ng·h/mL"}
{"Structure (SMILES)": "CCc1cc(C(=O)NC)c2nccc(N3CCc4c(cc(Cn5ccnc5)cc4-c4cn(C)nc4C(F)(F)F)C3=O)c2c1", "test system": "male Sprague-Dawley rat", "setting": "oral, 100 mg/kg, single dose", "quantity": "AUC(0-t)", "result": "37200 ng·h/mL"}
{"Structure (SMILES)": "N#Cc1ccc(Nc2nc(N)cc(Oc3c(F)cc(-c4ccc(C#N)cc4)cc3F)n2)cc1", "test system": "Sprague-Dawley rat", "setting": "intravenous, 1 mg/kg", "quantity": "AUC", "result": "308 ng·h/mL"}
{"Structure (SMILES)": "CCOC(=O)[C@@]12C[C@@H]1[C@@H](n1ccc3c(NC)nc(C#Cc4ccc(Cl)s4)nc31)[C@H](O)[C@@H]2O", "test system": "male Sprague-Dawley rat", "setting": "intravenous, 0.5 mg/kg", "quantity": "AUC(0-inf)", "result": "31.1 ng·h/mL"}
{"Structure (SMILES)": "CCNC(=O)c1nc(-c2ccc3[nH]c(-c4nc(C)no4)cc3c2)c(C)[nH]1", "test system": "Sprague-Dawley rat", "setting": "intravenous, 1 mg/kg", "quantity": "AUC", "result": "2.4 µM·h"}
{"Structure (SMILES)": "N#Cc1[nH]nnc1-c1cccc(-c2cc(F)cc(C(F)(F)F)c2)c1", "test system": "male Sprague-Dawley rat", "setting": "oral, 10 mg/kg", "quantity": "AUC", "result": "68200 ng·h/mL"}
{"Structure (SMILES)": "Cc1noc(-c2cc3cc(-c4nc(C(=O)NCc5ccncc5)[nH]c4C)ccc3[nH]2)n1", "test system": "Sprague-Dawley rat", "setting": "intravenous, 1 mg/kg", "quantity": "AUC", "result": "3 µM·h"}
{"Structure (SMILES)": "N#Cc1[nH]nnc1-c1csc(-c2ccc(Cl)cc2)n1", "test system": "male Sprague-Dawley rat", "setting": "oral, 10 mg/kg", "quantity": "AUC", "result": "18300 ng·h/mL"}
{"Structure (SMILES)": "C=CC(=O)N1CC2CC(n3nc(-c4ccc(C(=O)Nc5ccccn5)cc4)c4c(N)ncnc43)CC2C1 (centres unmarked)", "test system": "male Wistar rat", "setting": "oral, 300 mg/kg", "quantity": "AUC(0-t)", "result": "80700 ng·h/mL"}
